Measurements taken from ChEMBL document CHEMBL1275283, “Synthesis and evaluation of novel stearoyl-CoA desaturase 1 inhibitors: 1'-{6-[5-(pyridin-3-ylmethyl)-1,3,4-oxadiazol-2-yl]pyridazin-3-yl}-3,4-dihydrospiro[chromene-2,4'-piperidine] analogs” (Eur J Med Chem, 2010).
pIC50: −log10 of the molar value. ≈ marks a conversion by molar mass, not a printed value. Calls of active or inactive are those of the source. No cut-off for these calls is given here.

Legend:
Stearoyl-CoA desaturase [1] = target: T1, Stearoyl-CoA desaturase (Homo sapiens, UniProt O00767); assay: Inhibition of SCD1 in HEK293A cell microsomes assessed as reduction in conversion of [14C]stearic acid to [14C]oleic acid after 30 mins; design: species or system HEK293-A, Microsome
T1 sequence (O00767 whole entry): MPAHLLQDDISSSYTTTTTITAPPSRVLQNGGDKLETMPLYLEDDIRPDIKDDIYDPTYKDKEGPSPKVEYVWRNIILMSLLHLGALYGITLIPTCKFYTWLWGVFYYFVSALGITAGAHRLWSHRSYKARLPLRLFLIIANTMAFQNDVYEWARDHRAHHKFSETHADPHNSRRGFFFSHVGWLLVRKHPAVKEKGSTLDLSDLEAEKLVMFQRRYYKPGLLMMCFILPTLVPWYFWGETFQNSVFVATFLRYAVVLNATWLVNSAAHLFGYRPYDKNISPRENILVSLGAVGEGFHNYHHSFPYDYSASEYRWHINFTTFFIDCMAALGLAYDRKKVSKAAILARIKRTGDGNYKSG

Acyl-CoA desaturase 1 = target: T2, Acyl-CoA desaturase 1 (Mus musculus, UniProt P13516); assay: Inhibition of SCD1 in mouse microsome assessed as reduction in conversion of [14C]stearic acid to [14C]oleic acid after 30 mins; format: microsomes
T2 sequence (P13516 whole entry): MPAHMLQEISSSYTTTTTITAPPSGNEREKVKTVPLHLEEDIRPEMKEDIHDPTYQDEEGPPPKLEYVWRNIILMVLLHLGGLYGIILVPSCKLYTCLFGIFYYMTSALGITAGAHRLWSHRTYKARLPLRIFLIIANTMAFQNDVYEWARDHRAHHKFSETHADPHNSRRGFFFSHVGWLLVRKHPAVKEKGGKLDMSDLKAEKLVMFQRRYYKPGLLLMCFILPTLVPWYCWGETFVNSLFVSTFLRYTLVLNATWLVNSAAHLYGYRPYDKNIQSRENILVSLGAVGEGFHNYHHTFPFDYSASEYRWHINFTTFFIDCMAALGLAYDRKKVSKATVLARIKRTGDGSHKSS

Stearoyl-CoA desaturase [2] = target: T1, Stearoyl-CoA desaturase; assay: Inhibition of human SCD1 expressed in HEK293A cells assessed as reduction in conversion of [14C]stearic acid to [14C]oleic acid after 30 mins; format: cell-based, HEK293-A
How it was run: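 293A cells stably expressing human SCD1 (G418-selected) grown to confluence in DMEM + 10% FBS. Cells preincubated with compound 30 min, then given 0.1 µCi [14C]stearate for 4 h. Lipids saponified in KOH, separated by AgNO3-TLC, and the [14C]oleate/[14C]stearate ratio used as activity. IC50 derived from this read-out.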

Mus musculus [3] = assay: Inhibition of liver SCD1 activity in po dosed db/db mouse assessed as reduction in conversion of [14C]stearic acid to [14C]oleic acid; format: functional; details: read-out: ID50 (the source's name)
How it was run: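 Seven-week-old male db/db mice dosed by oral gavage 2 h before i.p. [14C]stearate (100 µCi/kg in saline with 2% BSA). Livers harvested 1 h later and homogenized in cold PBS. Saponified homogenate analyzed by AgNO3-TLC for the [14C]oleate/[14C]stearate ratio. ID50 is the dose giving 50% inhibition.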

[4] = Aqueous solubility of the compound at acidic JP-1 solution of pH 1.2 by HPLC analysis; format: physicochemical
How it was run: (§1)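 Solubility measured in purchased aqueous acidic JP-1 (pH 1.2) or neutral JP-2 (pH 6.8) media. Samples analyzed by HPLC, with UV peak area compared to a calibration standard of 250 µM compound in CH3CN/water 1:1. Means of at least two experiments.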

[5] = Aqueous solubility of the compound at neutral JP-2 solution of pH 6.8 by HPLC analysis; format: physicochemical; how it was run: as §1
[6] = Metabolic stability of the compound in human liver microsomes after 30 mins; format: ADME, Microsome; details: read-out: Stability
How it was run: (§2)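 Stability reported as % parent remaining after 30 min incubation with murine or human liver microsomes. Means of at least two experiments.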

[7] = Metabolic stability of the compound in mouse liver microsomes after 30 mins; format: ADME, Microsome; details: read-out: Stability; how it was run: as §2
Cytochrome P450 1A2 = target: T3, Cytochrome P450 1A2 (Homo sapiens, UniProt P05177); assay: Inhibition of CYP1A2; format: ADME
T3 sequence (P05177 whole entry): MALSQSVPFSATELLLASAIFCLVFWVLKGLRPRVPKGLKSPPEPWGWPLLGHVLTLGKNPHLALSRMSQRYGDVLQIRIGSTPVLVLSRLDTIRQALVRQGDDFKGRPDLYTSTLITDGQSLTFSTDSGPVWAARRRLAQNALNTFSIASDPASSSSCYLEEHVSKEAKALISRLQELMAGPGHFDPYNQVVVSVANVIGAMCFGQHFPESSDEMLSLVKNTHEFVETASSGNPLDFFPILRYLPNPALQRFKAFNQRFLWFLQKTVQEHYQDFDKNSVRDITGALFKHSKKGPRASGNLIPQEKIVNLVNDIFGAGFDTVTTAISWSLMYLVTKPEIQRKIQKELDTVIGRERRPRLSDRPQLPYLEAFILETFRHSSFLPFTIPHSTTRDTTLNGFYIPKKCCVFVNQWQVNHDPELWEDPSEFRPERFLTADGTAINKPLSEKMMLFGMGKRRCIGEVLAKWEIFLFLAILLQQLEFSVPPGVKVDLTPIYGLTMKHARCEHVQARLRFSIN

Cytochrome P450 2C9 = Cytochrome P450 2C9 (Homo sapiens, UniProt P11712); assay: Inhibition of CYP2C9; format: ADME
Cytochrome P450 2C19 = Cytochrome P450 2C19 (Homo sapiens, UniProt P33261); assay: Inhibition of CYP2C19; format: ADME
Cytochrome P450 2D6 = Cytochrome P450 2D6 (Homo sapiens, UniProt P10635); assay: Inhibition of CYP2D6; format: ADME
Cytochrome P450 3A4 = Cytochrome P450 3A4 (Homo sapiens, UniProt P08684); assay: Inhibition of CYP3A4; format: ADME
[8] = Half life in C57BL/6J mouse at 5 mg/kg, iv; format: ADME, organism-based; design: dose 5 mg/kg, route intravenous; details: in vivo
How it was run: (§3)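 Single intravenous tail-vein injection, 5 mg/kg in DMA/Tween80/saline 10:10:80, C57BL/6J mice (n = 2). Plasma collected up to 8 h post-dose. Means of at least two experiments.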

[9] = Clearance in C57BL/6J mouse at 5 mg/kg, iv up to 8 hrs; format: ADME, organism-based; design: dose 5 mg/kg, route intravenous; details: in vivo; how it was run: as §3
[10] = Volume of distribution in C57BL/6J mouse at 5 mg/kg, iv up to 8 hrs; format: ADME, organism-based; design: dose 5 mg/kg, route intravenous; details: in vivo; how it was run: as §3
Mus musculus [11] = assay: Toxicity in C57BL/6J mouse assessed as abnormalities in skin at 10 mg/kg, po QD for 7 days measured post last dose; format: organism-based; design: dose 10 mg/kg, route oral; details: in vivo, 168 h
Mus musculus [12] = assay: Inhibition of delta-(9)-desaturase in po dosed C57BL/6J mouse assessed as reduction in plasma desaturation index (C18:1/C18:0) QD for 7 days measured post last dose; format: functional, organism-based
How it was run: (§4)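 Nine-week-old male C57BL/6J mice on a high-carbohydrate diet (77.8 kcal% carbohydrate) for 7 days. Oral gavage once daily each evening at 0.3, 1, 3 or 10 mg/kg in propylene glycol/Tween 80 (4/1); n = 4. Serum taken the morning after the seventh dose, saponified in methanolic KOH and extracted with hexane. Index is oleate/stearate.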

Mus musculus [13] = assay: Inhibition of delta-(9)-desaturase in C57BL/6J mouse assessed as reduction in plasma desaturation index (C18:1/C18:0) at 1 mg/kg, po QD for 7 days measured post last dose; format: functional, organism-based; design: dose 1 mg/kg; how it was run: as §4
Mus musculus [14] = assay: Inhibition of delta-(9)-desaturase in C57BL/6J mouse assessed as reduction in plasma desaturation index (C18:1/C18:0) at 10 mg/kg, po QD for 7 days measured post last dose; format: functional; details: 168 h; how it was run: as §4
Mus musculus [15] = assay: Inhibition of delta-(9)-desaturase in C57BL/6J mouse assessed as reduction in plasma desaturation index (C18:1/C18:0) at 0.3 mg/kg, po QD for 7 days measured post last dose; format: functional; details: 168 h; how it was run: as §4
[16] = Cmax in C57BL/6J mouse at 20 mg/kg, po up to 8 hrs; format: ADME, organism-based; design: dose 20 mg/kg, route oral; details: in vivo
How it was run: (§5)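 Oral gavage via intubation tube at 20 mg/kg in propylene glycol/Tween 4:1, n = 3 C57BL/6J mice. Plasma sampled up to 8 h after dosing. Values are arithmetic means of at least two experiments.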

[17] = Tmax in C57BL/6J mouse at 20 mg/kg, po; format: ADME, organism-based; design: dose 20 mg/kg, route oral; details: in vivo; how it was run: as §5
[18] = AUC (0 to 8 hrs) in C57BL/6J mouse at 20 mg/kg, po; format: ADME, organism-based; design: time < 8 hr, dose 20 mg/kg, route oral; details: plasma; how it was run: as §5
[19] = Oral bioavailability in C57BL/6J mouse at 20 mg/kg up to 8 hrs; format: ADME, organism-based; details: in vivo
How it was run: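 Bioavailability derived from plasma exposure after oral dosing (20 mg/kg, PG/Tween 4:1 by intubation tube, n = 3) and intravenous tail-vein dosing (5 mg/kg, DMA/Tween80/saline 10:10:80, n = 2) in C57BL/6J mice. Plasma sampled up to 8 h.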

[20] = Half life in C57BL/6J mouse at 20 mg/kg, po; format: ADME, organism-based; design: dose 20 mg/kg, route oral; details: in vivo; how it was run: as §5
Mus musculus [21] = assay: Toxicity in C57BL/6J mouse assessed occurrence of mild eye fissures at 3 to 10 mg/kg, po QD for 7 days measured post last dose; format: organism-based; design: dose 3-10 mg/kg, route oral; details: in vivo, 168 h
Mus musculus [22] = assay: Toxicity in C57BL/6J mouse assessed change in size of Harderian gland at 3 to 10 mg/kg, po QD for 7 days measured post last dose; format: organism-based; design: dose 3-10 mg/kg, route oral; details: in vivo, 168 h
Mus musculus [23] = assay: Toxicity in C57BL/6J mouse assessed change in size of […] at 3 to 10 mg/kg, po QD for 7 days measured post last dose; format: organism-based; design: dose 3-10 mg/kg, route oral; details: in vivo, 168 h
Mus musculus [24] = assay: Toxicity in C57BL/6J mouse assessed change in organ morphology up to 10 mg/kg, po QD for 7 days measured post last dose by autopsy; format: organism-based; design: dose 10 mg/kg, route oral; details: in vivo, 168 h

Sequence of Cytochrome P450 3A4 (P08684 whole entry): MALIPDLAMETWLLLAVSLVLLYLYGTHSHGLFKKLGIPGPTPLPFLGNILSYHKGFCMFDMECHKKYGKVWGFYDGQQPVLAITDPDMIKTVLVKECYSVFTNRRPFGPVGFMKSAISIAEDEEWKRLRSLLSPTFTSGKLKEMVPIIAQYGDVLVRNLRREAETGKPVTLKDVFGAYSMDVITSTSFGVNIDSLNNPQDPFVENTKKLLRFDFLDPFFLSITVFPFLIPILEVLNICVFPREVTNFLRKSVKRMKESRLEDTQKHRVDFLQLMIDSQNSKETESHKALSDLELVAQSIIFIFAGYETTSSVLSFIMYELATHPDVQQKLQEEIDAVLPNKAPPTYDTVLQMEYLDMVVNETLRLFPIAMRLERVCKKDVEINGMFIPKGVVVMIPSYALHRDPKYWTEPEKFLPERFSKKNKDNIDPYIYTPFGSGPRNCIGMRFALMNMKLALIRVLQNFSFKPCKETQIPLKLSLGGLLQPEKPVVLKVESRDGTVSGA
Sequence of Cytochrome P450 2D6 (P10635 whole entry): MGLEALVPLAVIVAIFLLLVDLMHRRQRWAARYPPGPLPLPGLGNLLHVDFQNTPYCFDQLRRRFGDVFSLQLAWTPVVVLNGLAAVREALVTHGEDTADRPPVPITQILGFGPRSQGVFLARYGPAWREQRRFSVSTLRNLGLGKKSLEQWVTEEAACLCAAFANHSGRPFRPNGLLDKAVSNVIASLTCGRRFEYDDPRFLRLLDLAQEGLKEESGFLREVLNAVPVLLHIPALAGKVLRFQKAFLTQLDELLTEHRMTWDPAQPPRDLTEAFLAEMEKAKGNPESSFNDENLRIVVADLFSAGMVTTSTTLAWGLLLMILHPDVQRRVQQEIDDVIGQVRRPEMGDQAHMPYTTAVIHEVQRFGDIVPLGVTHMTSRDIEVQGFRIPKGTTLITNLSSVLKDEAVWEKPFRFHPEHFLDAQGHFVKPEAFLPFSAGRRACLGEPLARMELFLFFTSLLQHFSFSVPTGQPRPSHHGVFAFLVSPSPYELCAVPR
Sequence of Cytochrome P450 2C19 (P33261 whole entry): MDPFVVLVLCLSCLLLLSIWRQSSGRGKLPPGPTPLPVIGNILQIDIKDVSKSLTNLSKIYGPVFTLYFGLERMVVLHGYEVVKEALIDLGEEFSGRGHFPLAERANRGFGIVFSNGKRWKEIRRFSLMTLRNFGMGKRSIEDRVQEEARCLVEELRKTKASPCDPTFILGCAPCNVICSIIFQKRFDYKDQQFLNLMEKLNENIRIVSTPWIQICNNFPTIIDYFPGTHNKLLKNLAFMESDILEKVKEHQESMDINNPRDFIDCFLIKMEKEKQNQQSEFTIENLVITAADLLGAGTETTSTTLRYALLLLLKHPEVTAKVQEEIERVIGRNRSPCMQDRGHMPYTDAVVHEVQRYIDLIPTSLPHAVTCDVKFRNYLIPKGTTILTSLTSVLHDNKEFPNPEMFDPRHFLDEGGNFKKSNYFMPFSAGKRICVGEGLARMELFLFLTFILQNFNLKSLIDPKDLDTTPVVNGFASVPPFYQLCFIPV
Sequence of Cytochrome P450 2C9 (P11712 whole entry): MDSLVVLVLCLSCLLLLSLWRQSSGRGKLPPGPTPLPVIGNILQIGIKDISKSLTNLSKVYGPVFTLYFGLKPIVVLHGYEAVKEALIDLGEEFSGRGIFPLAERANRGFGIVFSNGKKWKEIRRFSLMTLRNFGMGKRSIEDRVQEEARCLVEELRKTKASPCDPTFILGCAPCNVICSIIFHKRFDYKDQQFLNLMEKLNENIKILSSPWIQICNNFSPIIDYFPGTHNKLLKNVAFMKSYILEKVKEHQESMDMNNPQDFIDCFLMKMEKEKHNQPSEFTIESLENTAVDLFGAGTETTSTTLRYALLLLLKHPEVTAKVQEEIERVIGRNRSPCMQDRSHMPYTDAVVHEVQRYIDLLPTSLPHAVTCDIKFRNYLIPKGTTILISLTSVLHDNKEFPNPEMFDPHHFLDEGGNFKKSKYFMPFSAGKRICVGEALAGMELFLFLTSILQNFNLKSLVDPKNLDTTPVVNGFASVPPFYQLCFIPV

SMILES | pIC50 (Stearoyl-CoA desaturase [1]) | pIC50 (Acyl-CoA desaturase 1) | pIC50 (Stearoyl-CoA desaturase [2]) | ED50 (Mus musculus [3]) [mg/kg] | solubility [4] [µM] | solubility [5] [µM] | Cmax [16] [ng/mL] | Tmax [17] [h] | AUC(0-t) at 8 h [18] [ng·h/mL] | half-life [20] [h] | further results
O=C(NCCc1cccnc1)c1ccc(N2CCC3(CCc4ccccc4O3)CC2)nn1 | 7.57 | 8.00 | 7.12 | 5 |  |  |  |  |  |  | 
Fc1cccc2c1CCC1(CCN(c3ccc(-c4nnc(Cc5cccnc5)o4)nn3)CC1)O2 | 9.52 | 8.70 | 9.15 | 0.6 | > 100 | < 0.5 | 2900 | 1.3 | 6800 | 1 | remaining at 0.5 h [6]: 65%; remaining at 0.5 h [7]: 51%; pIC50 (Cytochrome P450 1A2): 4.74; pIC50 (Cytochrome P450 2C9): 5.52; pIC50 (Cytochrome P450 2C19): 4.85; pIC50 (Cytochrome P450 2D6): 4.57; pIC50 (Cytochrome P450 3A4): 5.80; half-life [8]: 0.4 h; clearance [9]: 53 mL/min/kg; Vd [10]: 1.3 L/kg; Activity (Mus musculus [11]): Non-toxic; inhibition (Mus musculus [12]): Dose-dependent effect; inhibition (Mus musculus [13]): Active; inhibition in vivo at 10 mg/kg (Mus musculus [14]): 66%; inhibition in vivo at 0.3 mg/kg (Mus musculus [15]): 32%; bioavailability [19]: > 95%; Activity (Mus musculus [21]): Toxic; Activity (Mus musculus [22]): Non-toxic; Activity (Mus musculus [23]): Non-toxic; Activity (Mus musculus [24]): Non-toxic
c1ccc2c(c1)CCC1(CCN(c3ccc(-c4nnc(Cc5ccncc5)o4)nn3)CC1)O2 | 8.22 | 8.40 | 8.15 | 7 |  |  |  |  |  |  | 
Fc1ccc(F)c2c1CCC1(CCN(c3ccc(-c4nnc(Cc5cccnc5)o4)nn3)CC1)O2 | 10.00 | 9.30 | 9.00 | < 2 |  |  |  |  |  |  | 
c1cncc(Cc2nnc(-c3ccc(N4CCC5(CCc6ccccc6O5)CC4)nn3)o2)c1 | 9.00 | 8.70 | 8.40 | 2 | 92 (≈ 40.5 µg/mL) | 4.2 (≈ 1.85 µg/mL) | 1300 | 1 | 2400 | 0.8 | 
